Laboratory results from ChEMBL document CHEMBL1127351, “Technetium-99m N,N'-bis(2-mercapto-2-methylpropyl)-2-aminobenzylamine: technetium-99m complexes of a novel bis(aminoethanethiol) ligand” (J Med Chem, 1994).
Blank lines part the entries; values can stand above or below the substance they belong to.

Legend:
Rattus norvegicus [1] = organism: Rattus norvegicus; assay: Biodistribution of compound was tested in rat brain at 2 min; type: ADME, organism-based; settings: in vivo
Summary of the method: (§1)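 Male Sprague-Dawley rats (200–300 g) under ether anesthesia got an iv injection of 0.2 mL saline containing the 99mTc complex (2–5 μCi). At set times, blood was drawn by cardiac puncture and rats were killed by cardiectomy. Organs were excised, weighed and gamma-counted. % dose/organ was taken against diluted injected-dose standards. Values are the mean of three rats ± SEM.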

Rattus norvegicus [2] = organism: Rattus norvegicus; assay: Biodistribution of compound was tested in rat liver at 30 min; type: ADME, organism-based; settings: in vivo, 0.5 h; summary of the method: as §1
Rattus norvegicus [3] = organism: Rattus norvegicus; assay: Biodistribution of compound was tested in rat muscle at 30 min; type: ADME, organism-based, Muscle tissue; settings: in vivo, 0.5 h; summary of the method: as §1
Rattus norvegicus [4] = organism: Rattus norvegicus; assay: Biodistribution of compound was tested in rat lung at 30 min; type: ADME, organism-based; settings: in vivo, 0.5 h; summary of the method: as §1
Rattus norvegicus [5] = organism: Rattus norvegicus; assay: Biodistribution of compound was tested in rat brain at 30 min; type: ADME, organism-based; settings: in vivo, 0.5 h; summary of the method: as §1
Rattus norvegicus [6] = organism: Rattus norvegicus; assay: Biodistribution of compound was tested in rat heart at 2 min; type: ADME, organism-based; settings: in vivo; summary of the method: as §1
Rattus norvegicus [7] = organism: Rattus norvegicus; assay: Biodistribution of compound was tested in rat skin at 30 min; type: ADME, organism-based, Zone of skin; settings: in vivo, 0.5 h; summary of the method: as §1
Rattus norvegicus [8] = organism: Rattus norvegicus; assay: Biodistribution of compound was tested in rat blood at 2 min; type: ADME, organism-based; settings: in vivo; summary of the method: as §1
Rattus norvegicus [9] = organism: Rattus norvegicus; assay: Biodistribution of compound was tested in rat liver at 2 min; type: ADME, organism-based; settings: in vivo; summary of the method: as §1
Rattus norvegicus [10] = organism: Rattus norvegicus; assay: Biodistribution of compound was tested in rat kidney at 2 min; type: ADME, organism-based; settings: in vivo; summary of the method: as §1
Rattus norvegicus [11] = organism: Rattus norvegicus; assay: Biodistribution of compound was tested in rat blood at 30 min; type: ADME, organism-based; settings: in vivo, 0.5 h; summary of the method: as §1
Rattus norvegicus [12] = organism: Rattus norvegicus; assay: Biodistribution of compound was tested in rat muscle at 2 min; type: ADME, organism-based, Muscle tissue; settings: in vivo; summary of the method: as §1
Rattus norvegicus [13] = organism: Rattus norvegicus; assay: Biodistribution of compound was tested in rat spleen at 2 min; type: ADME, organism-based; settings: in vivo; summary of the method: as §1
Rattus norvegicus [14] = organism: Rattus norvegicus; assay: Biodistribution of compound was tested in rat heart at 30 min; type: ADME, organism-based; settings: in vivo, 0.5 h; summary of the method: as §1
Rattus norvegicus [15] = organism: Rattus norvegicus; assay: Biodistribution of compound was tested in rat lung at 2 min; type: ADME, organism-based; settings: in vivo; summary of the method: as §1
Rattus norvegicus [16] = organism: Rattus norvegicus; assay: Biodistribution of compound was tested in rat spleen at 30 min; type: ADME, organism-based; settings: in vivo, 0.5 h; summary of the method: as §1
Rattus norvegicus [17] = organism: Rattus norvegicus; assay: Biodistribution of compound was tested in rat skin at 2 min; type: ADME, organism-based, Zone of skin; settings: in vivo; summary of the method: as §1
Rattus norvegicus [18] = organism: Rattus norvegicus; assay: Biodistribution of compound was tested in rat kidney at 30 min; type: ADME, organism-based; settings: in vivo, 0.5 h; summary of the method: as §1
Rattus norvegicus [19] = organism: Rattus norvegicus; assay: Biodistribution of compound was tested in rat skin at 60 min; type: ADME, organism-based, Zone of skin; settings: in vivo, 1 h; summary of the method: as §1
Rattus norvegicus [20] = organism: Rattus norvegicus; assay: Biodistribution of compound was tested in rat lung at 60 min; type: ADME, organism-based; settings: in vivo, 1 h; summary of the method: as §1
Rattus norvegicus [21] = organism: Rattus norvegicus; assay: Biodistribution of compound was tested in rat muscle at 15 min; type: ADME, organism-based, Muscle tissue; settings: in vivo, 0.25 h; summary of the method: as §1
Rattus norvegicus [22] = organism: Rattus norvegicus; assay: Biodistribution of compound was tested in rat kidney at 15 min; type: ADME, organism-based; settings: in vivo, 0.25 h; summary of the method: as §1
Rattus norvegicus [23] = organism: Rattus norvegicus; assay: Biodistribution of compound was tested in rat skin at 15 min; type: ADME, organism-based, Zone of skin; settings: in vivo, 0.25 h; summary of the method: as §1
Rattus norvegicus [24] = organism: Rattus norvegicus; assay: Biodistribution of compound was tested in rat brain at 15 min; type: ADME, organism-based; settings: in vivo, 0.25 h; summary of the method: as §1
Rattus norvegicus [25] = organism: Rattus norvegicus; assay: Biodistribution of compound was tested in rat heart at 15 min; type: ADME, organism-based; settings: in vivo, 0.25 h; summary of the method: as §1
Rattus norvegicus [26] = organism: Rattus norvegicus; assay: Biodistribution of compound was tested in rat kidney at 60 min; type: ADME, organism-based; settings: in vivo, 1 h; summary of the method: as §1
Rattus norvegicus [27] = organism: Rattus norvegicus; assay: Biodistribution of compound was tested in rat spleen at 15 min; type: ADME, organism-based; settings: in vivo, 0.25 h; summary of the method: as §1
Rattus norvegicus [28] = organism: Rattus norvegicus; assay: Biodistribution of compound was tested in rat liver at 15 min; type: ADME, organism-based; settings: in vivo, 0.25 h; summary of the method: as §1
Rattus norvegicus [29] = organism: Rattus norvegicus; assay: Biodistribution of compound was tested in rat brain at 60 min; type: ADME, organism-based; settings: in vivo, 1 h; summary of the method: as §1
Rattus norvegicus [30] = organism: Rattus norvegicus; assay: Biodistribution of compound was tested in rat liver at 60 min; type: ADME, organism-based; settings: in vivo, 1 h; summary of the method: as §1
Rattus norvegicus [31] = organism: Rattus norvegicus; assay: Biodistribution of compound was tested in rat blood at 15 min; type: ADME, organism-based; settings: in vivo, 0.25 h; summary of the method: as §1
Rattus norvegicus [32] = organism: Rattus norvegicus; assay: Biodistribution of compound was tested in rat spleen at 60 min; type: ADME, organism-based; settings: in vivo, 1 h; summary of the method: as §1
Rattus norvegicus [33] = organism: Rattus norvegicus; assay: Biodistribution of compound was tested in rat lung at 15 min; type: ADME, organism-based; settings: in vivo, 0.25 h; summary of the method: as §1
Rattus norvegicus [34] = organism: Rattus norvegicus; assay: Biodistribution of compound was tested in rat heart at 60 min; type: ADME, organism-based; settings: in vivo, 1 h; summary of the method: as §1
Rattus norvegicus [35] = organism: Rattus norvegicus; assay: Biodistribution of compound was tested in rat blood at 60 min; type: ADME, organism-based; settings: in vivo, 1 h; summary of the method: as §1
Rattus norvegicus [36] = organism: Rattus norvegicus; assay: Biodistribution of compound was tested in rat muscle at 60 min; type: ADME, organism-based, Muscle tissue; settings: in vivo, 1 h; summary of the method: as §1

Dose/organ (Rattus norvegicus [1]): 1.07% | Dose/organ (Rattus norvegicus [2]): 22.65% | Dose/organ (Rattus norvegicus [3]): 13.52% | Dose/organ (Rattus norvegicus [4]): 1.98% | Dose/organ (Rattus norvegicus [5]): 0.28% | Dose/organ (Rattus norvegicus [6]): 1.15% | Dose/organ (Rattus norvegicus [7]): 11.94% | Dose/organ (Rattus norvegicus [8]): 8.12% | Dose/organ (Rattus norvegicus [9]): 22.76% | Dose/organ (Rattus norvegicus [10]): 3.3% | Dose/organ (Rattus norvegicus [11]): 3.22% | Dose/organ (Rattus norvegicus [12]): 10.24% | Dose/organ (Rattus norvegicus [13]): 0.68% | Dose/organ (Rattus norvegicus [14]): 0.24% | Dose/organ (Rattus norvegicus [15]): 4.47% | Dose/organ (Rattus norvegicus [16]): 0.3% | Dose/organ (Rattus norvegicus [17]): 3.94% | Dose/organ (Rattus norvegicus [18]): 1.33%
Substance: tecnicium complex

Dose/organ (Rattus norvegicus [1]): 1.54% | Dose/organ (Rattus norvegicus [19]): 16.5% | Dose/organ (Rattus norvegicus [20]): 0.5% | Dose/organ (Rattus norvegicus [21]): 16.5% | Dose/organ (Rattus norvegicus [22]): 1.54% | Dose/organ (Rattus norvegicus [23]): 10.45% | Dose/organ (Rattus norvegicus [6]): 1.28% | Dose/organ (Rattus norvegicus [8]): 4.37% | Dose/organ (Rattus norvegicus [9]): 23.58% | Dose/organ (Rattus norvegicus [10]): 3.58% | Dose/organ (Rattus norvegicus [24]): 0.72% | Dose/organ (Rattus norvegicus [25]): 0.53% | Dose/organ (Rattus norvegicus [26]): 0.93% | Dose/organ (Rattus norvegicus [12]): 20.77% | Dose/organ (Rattus norvegicus [27]): 0.72% | Dose/organ (Rattus norvegicus [28]): 26.5% | Dose/organ (Rattus norvegicus [29]): 0.21% | Dose/organ (Rattus norvegicus [30]): 20.75% | Dose/organ (Rattus norvegicus [13]): 0.64% | Dose/organ (Rattus norvegicus [31]): 2% | Dose/organ (Rattus norvegicus [15]): 1.79% | Dose/organ (Rattus norvegicus [32]): 0.68% | Dose/organ (Rattus norvegicus [33]): 0.91% | Dose/organ (Rattus norvegicus [17]): 13.48% | Dose/organ (Rattus norvegicus [34]): 0.28% | Dose/organ (Rattus norvegicus [35]): 1.27% | Dose/organ (Rattus norvegicus [36]): 20.08%
Substance: technicium complex
